Laboratory results as given in ChEMBL document CHEMBL3102827, “Permeability and conjugative metabolism of flaxseed lignans by Caco-2 human intestinal cells” (J Nat Prod, 2014).

Columns and labels:
[1] = Drug metabolism in human Caco2 cells assessed as compound glucuronidation/sulfation at 100 uM after 48 hrs by HPLC analysis; format: ADME, cell-based; conditions: Caco-2 cells, read-out: Drug metabolism
Method in brief: (§1)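 Caco-2 grown 21 days in 24-well plates, washed with HBSS/HEPES pH 7.4, then given 100 μM lignan in DMEM in triplicate at 37 °C. Supernatant and cells taken at 0, 2, 4, 6, 12, 24 and 48 h. Samples hydrolysed with H. pomatia β-glucuronidase/sulfatase H-5 (0.66 mg in 0.1 M acetate pH 5.0, 37 °C, 2 h), acetonitrile-precipitated and analysed by HPLC. Conjugate = total minus free, relative to a zero-time control.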

Caco-2 [2] = test: (§2) Apparent permeability across apical to basolateral side in human Caco2 cells after 2 hrs by HPLC analysis; format: ADME, cell-based; conditions: caco-2, 2 h, BLD = below limit of detection
Method in brief: (§3)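 Caco-2 (passages 41−54, DMEM/10% FBS/1% NEAA) grown 21 days on polyester Transwells (0.4 μm pore). Cells washed with HBSS/10 mM HEPES pH 7.4 and equilibrated 30 min at 37 °C; lignan at 100 μM added to apical or basolateral side, 2 h at 37 °C. Both compartments sampled and quantified by HPLC. Papp = (dQ/dt)/(Am·C0). Integrity checked by TEER and Lucifer yellow. Transport linear to 2 h.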

[3] = Stability in HBSS after 48 hrs; format: physicochemical; conditions: read-out: Stability
Method in brief: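 Lignans kept in test medium in wells without cells for up to 48 h. Remaining compound was measured to judge stability.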

Caco-2 [4] = test: (§4) Apparent permeability across basolateral to apical side in human Caco2 cells after 2 hrs by HPLC analysis; format: ADME, cell-based; conditions: caco-2, 2 h, BLD = below limit of detection; method in brief: as §3
[5] = as §2; format: ADME, cell-based, Caco-2; conditions: Caco-2; method in brief: as §3
[6] = Efflux ratio of permeability from basolateral to apical side over apical to basolateral side in human Caco2 cells after 2 hrs by HPLC analysis; format: ADME, cell-based; conditions: Caco-2
Method in brief: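 Efflux ratio taken as Papp B→A over Papp A→B. Papp comes from 2 h bidirectional transport of 100 μM lignan across 21-day Caco-2 monolayers on Transwells in HBSS/10 mM HEPES pH 7.4 at 37 °C, with HPLC quantitation of both compartments. TEER and Lucifer yellow used to confirm monolayer integrity.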

[7] = as §4; format: ADME, cell-based, Caco-2; conditions: Caco-2; method in brief: as §3
[8] = Activity at Helix pomatia beta-glucuronidase/sulfatase type H-5 in compound-treated human Caco2 cell lysate assessed as formation of glucuronidase/sulfatase-sensitive conjugates at 100 uM after 12 hrs by HPLC analysis; format: ADME, cell-based; conditions: caco-2, 12 h; method in brief: as §1

Compound: COc1cc(C[C@@H](CO[C@@H]2O[C@H](CO)[C@@H](O)[C@H](O)[C@H]2O)[C@H](CO[C@@H]2O[C@H](CO)[C@@H](O)[C@H](O)[C@H]2O)Cc2ccc(O)c(OC)c2)ccc1O
- metabolised at 48 h, 100 µM [1]: < 3%
- Papp (Caco-2 [2]): BLD
- remaining at 48 h [3]: > 95%
- Papp (Caco-2 [4]): BLD

Compound: O=C1OC[C@H](Cc2cccc(O)c2)[C@H]1Cc1cccc(O)c1 (relative stereo) [ENTEROLACTONE]
- Papp A→B at 2 h [5]: 13.7 ×10⁻⁶ cm/s
- efflux ratio at 2 h [6]: 0.8
- remaining at 48 h [3]: > 95%
- Papp B→A at 2 h [7]: 10.6 ×10⁻⁶ cm/s
- Drug metabolism [8]: Active

Compound: OC[C@H](Cc1cccc(O)c1)[C@H](CO)Cc1cccc(O)c1 [ENTERODIOL]
- Papp A→B at 2 h [5]: 7.7 ×10⁻⁶ cm/s
- efflux ratio at 2 h [6]: 1.2
- remaining at 48 h [3]: > 95%
- Papp B→A at 2 h [7]: 8.9 ×10⁻⁶ cm/s

Compound: COc1cc(C[C@@H](CO)[C@H](CO)Cc2ccc(O)c(OC)c2)ccc1O [(+)-SECOISOLARICIRESINOL]
- Papp A→B at 2 h [5]: 8 ×10⁻⁶ cm/s
- efflux ratio at 2 h [6]: 1.2
- remaining at 48 h [3]: > 95%
- Papp B→A at 2 h [7]: 9.5 ×10⁻⁶ cm/s
